{"source": "paper PMC6482285", "about": "(Chembiochem : a European journal of chemical biology, 2014)", "assay_type_in_all_cases": "biochemical", "key": {"eEF-2K [1]": {"molecular_target": "T1, eEF-2K (Homo sapiens, UniProt O00418)", "assay": "ADP binding to eEF-2K"}, "eEF-2K C146A": {"molecular_target": "eEF-2K C146A (Homo sapiens, UniProt O00418, C146A)", "assay": "kinase dose response and recovery assays with the C146A mutant"}, "eEF-2K [2]": {"molecular_target": "T1, eEF-2K", "assay": "recovery experiments after 50-fold dilution, loss of E•I*"}, "eEF-2K [3]": {"molecular_target": "T1, eEF-2K", "assay": "eEF-2K kinase assay, dose response", "conditions": "100 μM ATP"}, "eEF-2K C146S": {"molecular_target": "eEF-2K C146S (Homo sapiens, UniProt O00418, C146S)", "assay": "kinase dose response and recovery assays with the C146S mutant"}, "eEF-2K Y236F": {"molecular_target": "eEF-2K Y236F (Homo sapiens, UniProt O00418, Y236F)", "assay": "kinase dose response and recovery assays with the Y236F mutant"}, "eEF-2K [4]": {"molecular_target": "T1, eEF-2K", "assay": "time dependent inhibition", "how_it_was_run": "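eEF-2K (100 nM) incubated with test compound (0–500 μM) for 0–120 min in 25 mM HEPES pH 7.5, BSA, DTT, 5% DMSO. ADP protection used 0/250 μM compound ± 4 mM ADP; glutathione used 2.5 mM for 1 h. Diluted 50-fold into 30 °C assay buffer (150 μM CaCl2, 1 μM calmodulin, 50 μM peptide), started with 100 μM [γ-32P]ATP, read by P81 counting. E•I* formation fitted exponentially or globally for Kd, k2.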"}, "[5]": {"conditions": "1 mM, 1 hour incubation, rapidly diluted"}}, "note": "Values joined by “and” are separate entries in the source; they are usually repeats but may differ in a detail not shown here. Equal entries are not always repeated.", "data": [{"molecule": "Nc1ncnc2c1ncn2[C@@H]1O[C@H](COP(=O)(O)OP(=O)(O)O)[C@@H](O)[C@H]1O", "note": "[ADP]", "values": [{"measurement": "Ki", "setting": "eEF-2K [1]", "value": "~1000", "unit": "µM"}]}, {"molecule": "N#CC1=C(N)SC(N)=C(C#N)C1c1ccccc1F", "note": "[DFTD, 2,6-diamino-4-(2-fluorophenyl)-4H-thiopyran-3,5-dicarbonitrile]", "values": [{"measurement": "IC50", "setting": "eEF-2K C146A", "value": 890, "unit": "µM"}, {"measurement": "time-dependence of inhibition", "setting": "eEF-2K C146A", "value": "no time-dependence"}, {"measurement": "recovery of enzyme activity after dilution", "setting": "eEF-2K C146A; [5]", "value": "maximal activity was attained immediately"}, {"measurement": "k-2 (disappearance of E•I*)", "setting": "eEF-2K [2]; 250 μM, 1 hour incubation, 50-fold dilution, first order fit", "value": 0.0006, "unit": "s⁻¹"}, {"measurement": "recovery of enzyme activity after dilution", "setting": "eEF-2K [2]; wild type, 1 mM, 1 hour incubation, rapidly diluted", "value": "slow recovery of activity"}, {"measurement": "IC50", "setting": "eEF-2K [3]; apparent IC50, 10 minute incubation", "value": 110, "unit": "µM"}, {"measurement": "IC50", "setting": "eEF-2K C146S", "value": 655, "unit": "µM"}, {"measurement": "time-dependence of inhibition", "setting": "eEF-2K C146S", "value": "no time-dependence"}, {"measurement": "recovery of enzyme activity after dilution", "setting": "eEF-2K C146S; [5]", "value": "maximal activity was attained immediately"}, {"measurement": "IC50", "setting": "eEF-2K Y236F", "value": 105, "unit": "µM"}, {"measurement": "recovery of enzyme activity after dilution", "setting": "eEF-2K Y236F; [5]", "value": "slow recovery of activity"}, {"measurement": "Kd", "setting": "eEF-2K [4]", "value": 140, "unit": "µM"}, {"measurement": "kobs for the formation of the E•I* complex", "setting": "eEF-2K [4]; DFTD 250 μM in the absence of ADP", "value": "0.0015 ± 0.0003", "unit": "s⁻¹"}, {"measurement": "kobs for the formation of the E•I* complex", "setting": "eEF-2K [4]; DFTD 250 μM in the presence of ADP (4 mM)", "value": "0.0002 ± 0.00003", "unit": "s⁻¹"}, {"measurement": "effect of glutathione on the inactivation or the reversibility rate", "setting": "eEF-2K [4]; DFTD 250 μM pre-incubated with 2.5 mM glutathione for 1 hour", "value": "no significant effect"}, {"measurement": "enzyme covalently bound at saturation", "setting": "eEF-2K [4]; at saturation", "value": "approximately 75%"}, {"measurement": "slow equilibrium on the enzyme (=k2/k-2)", "setting": "eEF-2K [4]; global fit of Figures 2B and 2C", "value": 2.8}, {"measurement": "k2 (inactivation step)", "setting": "eEF-2K [4]; global fit of time-dependent and recovery experiments, KinTek Global Explorer", "value": 0.0017, "unit": "s⁻¹"}]}, {"molecule": "COc1cccc(C2C(C#N)C(=O)NC(=O)C2C#N)c1", "note": "(stereo not shown) [MDP, 4-(3-methoxyphenyl)-2,6-dioxo-3,5-piperidinedicarbonitrile]", "values": [{"measurement": "kobs for the loss of the E•I* complex (recovery of activity)", "setting": "eEF-2K [2]; MDP 500 μM, 60 min, diluted 50-fold", "value": "0.00056 s⁻¹ and 0.00056 ± 0.00003 s⁻¹"}, {"measurement": "h (hill coefficient)", "setting": "eEF-2K [3]; 60 minutes preincubation", "value": "0.93 ± 0.01"}, {"measurement": "kobs for the formation of E•I* complex", "setting": "eEF-2K [4]; MDP 500 μM", "value": "0.0031 ± 0.0002", "unit": "s⁻¹"}]}]}
